From ChEMBL document CHEMBL1671627, “Increasing trends in antimicrobial resistance among clinically important anaerobes and Bacteroides fragilis isolates causing nosocomial infections: emerging resistance to carbapenems” (2008)
Converted amounts (≈) assume the structure as drawn.

Assays:
[1] = tested on: Fusobacterium necrophorum; assay: Antibacterial activity against Fusobacterium necrophorum assessed as susceptible isolates by CLSI agar dilution method in presence of clavulanate; assay type: functional
Method in brief: (§1)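 Agar dilution per CLSI guidelines on nonduplicate anaerobic bloodstream isolates collected at NTUH, January to December 2006. Isolates were spotted by Steers replicator onto supplemented Brucella blood agar and incubated anaerobically for 48 h at 35°C. MIC was the lowest drug concentration that inhibited growth. B. fragilis ATCC 25285, B. thetaiotaomicron ATCC 29741 and E. lentum ATCC 43055 were run as QC in each run.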

[2] = tested on: Bacteroides thetaiotaomicron; assay: Antibacterial activity against beta-lactamase producing Bacteroides thetaiotaomicron by CLSI agar dilution method in presence of clavulanate; assay type: functional; method in brief: as §1
[3] = tested on: Peptoniphilus asaccharolyticus; assay: Antibacterial activity against beta-lactamase producing Peptoniphilus asaccharolyticus assessed as resistant isolates by CLSI agar dilution method in presence of clavulanate; assay type: functional
Method in brief: (§2)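 207 nonduplicate anaerobic blood isolates from patients with bloodstream infections at NTUH, collected January–December 2006. MICs were determined by agar dilution following CLSI guidelines. Inocula were applied with a Steers replicator onto supplemented Brucella blood agar and incubated 48 h at 35°C in an anaerobic chamber. MIC was the lowest concentration inhibiting growth. B. fragilis ATCC 25285, B. thetaiotaomicron ATCC 29741 and E. lentum ATCC 43055 served as controls in each run.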

Fusobacterium mortiferum [4] = assay: Antibacterial activity against Fusobacterium mortiferum by CLSI agar dilution method in presence of clavulanate; assay type: functional; method in brief: as §1
Clostridium septicum [5] = assay: Antibacterial activity against beta-lactamase producing Clostridium septicum by CLSI agar dilution method in presence of clavulanate; assay type: functional
Method in brief: (§3)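 CLSI agar dilution MICs for anaerobic blood isolates (nonduplicate) collected from bloodstream-infection patients at a Taiwanese tertiary hospital, January–December 2006. Isolates were spotted by Steers replicator onto supplemented Brucella blood agar and incubated anaerobically for 48 h at 35°C. MIC was the lowest drug concentration inhibiting growth. Each run included B. fragilis ATCC 25285, B. thetaiotaomicron ATCC 29741 and E. lentum ATCC 43055 as quality-control strains.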

[6] = tested on: Prevotella melaninogenica; assay: Antibacterial activity against Prevotella melaninogenica assessed as susceptible isolates by CLSI agar dilution method in presence of clavulanate; assay type: functional; method in brief: as §1
Fusobacterium nucleatum [7] = assay: Antibacterial activity against Fusobacterium nucleatum assessed as resistant isolates by CLSI agar dilution method in presence of clavulanate; assay type: functional; method in brief: as §2
Fusobacterium varium [8] = assay: Antibacterial activity against Fusobacterium varium by CLSI agar dilution method in presence of clavulanate; assay type: functional; method in brief: as §1
Bacteroides fragilis [9] = assay: Antibacterial activity against Bacteroides fragilis by CLSI agar dilution method in presence of clavulanate; assay type: functional; method in brief: as §1
[10] = tested on: Prevotella melaninogenica; assay: Antibacterial activity against Prevotella melaninogenica assessed as resistant isolates by CLSI agar dilution method in presence of clavulanate; assay type: functional; method in brief: as §2
[11] = tested on: Clostridium paraputrificum; assay: Antibacterial activity against beta-lactamase producing Clostridium paraputrificum by CLSI agar dilution method; assay type: functional
Fusobacterium varium [12] = assay: Antibacterial activity against Fusobacterium varium by CLSI agar dilution method; assay type: functional
[13] = tested on: Peptoniphilus asaccharolyticus; assay: Antibacterial activity against beta-lactamase producing Peptoniphilus asaccharolyticus assessed as resistant isolates by CLSI agar dilution method in presence of Tazobactam; assay type: functional; method in brief: as §2
Fusobacterium nucleatum [14] = assay: Antibacterial activity against Fusobacterium nucleatum assessed as resistant isolates by CLSI agar dilution method; assay type: functional
[15] = tested on: Fusobacterium necrophorum; assay: Antibacterial activity against Fusobacterium necrophorum by CLSI agar dilution method in presence of Tazobactam; assay type: functional; method in brief: as §1
Parvimonas micra [16] = assay: Antibacterial activity against beta-lactamase producing Micromonas micros assessed as susceptible isolates by CLSI agar dilution method in presence of Tazobactam; assay type: functional; method in brief: as §3
Fusobacterium mortiferum [17] = assay: Antibacterial activity against Fusobacterium mortiferum assessed as resistant isolates by CLSI agar dilution method in presence of Tazobactam; assay type: functional; method in brief: as §2
Clostridium perfringens = assay: microbe, parasite or virus in culture; assay type: functional
Bacteroides fragilis [18] = assay: Antibacterial activity against Bacteroides fragilis by CLSI agar dilution method in presence of Tazobactam; assay type: functional; method in brief: as §1
Phocaeicola vulgatus = assay: Antibacterial activity against beta-lactamase producing Bacteroides vulgatus assessed as susceptible isolates by CLSI agar dilution method in presence of Tazobactam; assay type: functional; method in brief: as §3
Parvimonas micra [19] = assay: Antibacterial activity against beta-lactamase producing Micromonas micros by CLSI agar dilution method; assay type: functional
Prevotella intermedia = assay: Antibacterial activity against Prevotella intermedia by CLSI agar dilution method; assay type: functional
Fusobacterium varium [20] = assay: Antibacterial activity against Fusobacterium varium assessed as resistant isolates by CLSI agar dilution method; assay type: functional
[21] = tested on: Fusobacterium necrophorum; assay: Antibacterial activity against Fusobacterium necrophorum by CLSI agar dilution method; assay type: functional
Finegoldia magna [22] = assay: Antibacterial activity against beta-lactamase producing Finegoldia magna by CLSI agar dilution method in presence of Tazobactam; assay type: functional; method in brief: as §3
Bacteroides fragilis [23] = assay: Antibacterial activity against Bacteroides fragilis assessed as resistant isolates by CLSI agar dilution method in presence of Tazobactam; assay type: functional; method in brief: as §2
Prevotella buccae [24] = assay: Antibacterial activity against Prevotella buccae assessed as susceptible isolates by CLSI agar dilution method; assay type: functional, Segatella buccae
Clostridium septicum [25] = assay: Antibacterial activity against beta-lactamase producing Clostridium septicum assessed as susceptible isolates by CLSI agar dilution method in presence of Tazobactam; assay type: functional; method in brief: as §3
Prevotella buccae [26] = assay: Antibacterial activity against Prevotella buccae assessed as resistant isolates by CLSI agar dilution method; assay type: functional, Segatella buccae
Prevotella bivia = assay: Antibacterial activity against Prevotella bivia assessed as resistant isolates by CLSI agar dilution method; assay type: functional
Finegoldia magna [27] = assay: Antibacterial activity against beta-lactamase producing Finegoldia magna assessed as resistant isolates by CLSI agar dilution method; assay type: functional
[28] = tested on: Fusobacterium necrophorum; assay: Antibacterial activity against Fusobacterium necrophorum assessed as resistant isolates by CLSI agar dilution method in presence of Tazobactam; assay type: functional; method in brief: as §2
Veillonella parvula = assay: Antibacterial activity against Veillonella parvula by CLSI agar dilution method in presence of Tazobactam; assay type: functional; method in brief: as §1
Bacteroides uniformis = assay: Antibacterial activity against beta-lactamase producing Bacteroides uniformis assessed as susceptible isolates by CLSI agar dilution method; assay type: functional
[29] = tested on: Fusobacterium necrophorum; assay: Antibacterial activity against Fusobacterium necrophorum assessed as susceptible isolates by CLSI agar dilution method in presence of Tazobactam; assay type: functional; method in brief: as §1
[30] = tested on: Bacteroides thetaiotaomicron; assay: Antibacterial activity against beta-lactamase producing Bacteroides thetaiotaomicron assessed as susceptible isolates by CLSI agar dilution method in presence of Tazobactam; assay type: functional; method in brief: as §1
Clostridium septicum [31] = assay: Antibacterial activity against beta-lactamase producing Clostridium septicum by CLSI agar dilution method; assay type: functional
[32] = tested on: Prevotella melaninogenica; assay: Antibacterial activity against Prevotella melaninogenica assessed as susceptible isolates by CLSI agar dilution method; assay type: functional
[33] = tested on: Peptostreptococcus anaerobius; assay: Antibacterial activity against beta-lactamase producing Peptostreptococcus anaerobius assessed as susceptible isolates by CLSI agar dilution method; assay type: functional

CC1(C)S[C@@H]2[C@H](NC(=O)[C@H](N)c3ccc(O)cc3)C(=O)N2[C@H]1C(=O)O [AMOXICILLIN]
Activity [1]: 89%
MIC [2]: 4 µg/mL
MIC50 [2]: 4 µg/mL
MIC90 [2]: 32 µg/mL
Activity [3]: 3%
MIC50 (Fusobacterium mortiferum [4]): 2 µg/mL
MIC90 (Fusobacterium mortiferum [4]): 4 µg/mL
MIC50 (Clostridium septicum [5]): 0.5 µg/mL
MIC90 (Clostridium septicum [5]): 2 µg/mL
Activity [6]: 81%
Activity (Fusobacterium nucleatum [7]): 7%
MIC50 (Fusobacterium varium [8]): 2 µg/mL
MIC90 (Fusobacterium varium [8]): 4 µg/mL
MIC50 (Bacteroides fragilis [9]): 4 µg/mL
MIC90 (Bacteroides fragilis [9]): 32 µg/mL
Activity [10]: 6%

CCN1CCN(C(=O)N[C@@H](C(=O)N[C@@H]2C(=O)N3[C@@H]2SC(C)(C)[C@@H]3C(=O)O)c2ccccc2)C(=O)C1=O [PIPERACILLIN]
MIC50 [11]: 0.25 µg/mL (≈ 0.483 µM)
MIC90 [11]: 2 µg/mL (≈ 3.86 µM)
MIC50 (Fusobacterium varium [12]): 2 µg/mL (≈ 3.86 µM)
MIC90 (Fusobacterium varium [12]): 8 µg/mL (≈ 15.5 µM)
Activity [13]: 0%
Activity (Fusobacterium nucleatum [14]): 10%
MIC50 [15]: 0.5 µg/mL
MIC90 [15]: 2 µg/mL
Activity (Parvimonas micra [16]): 97%
Activity (Fusobacterium mortiferum [17]): 0%
MIC50 (Clostridium perfringens): 0.25 µg/mL (≈ 0.483 µM)
MIC90 (Clostridium perfringens): 2 µg/mL (≈ 3.86 µM)
MIC50 (Bacteroides fragilis [18]): 1 µg/mL
MIC90 (Bacteroides fragilis [18]): 8 µg/mL
Activity (Phocaeicola vulgatus): 96%
MIC50 (Parvimonas micra [19]): 0.12 µg/mL (≈ 0.232 µM)
MIC90 (Parvimonas micra [19]): 8 µg/mL (≈ 15.5 µM)
MIC50 (Prevotella intermedia): 16 µg/mL (≈ 30.9 µM)
MIC90 (Prevotella intermedia): 128 µg/mL (≈ 247 µM)
Activity (Fusobacterium varium [20]): 10%
MIC50 [21]: 2 µg/mL (≈ 3.86 µM)
MIC90 [21]: 8 µg/mL (≈ 15.5 µM)
MIC (Finegoldia magna [22]): 0.03 µg/mL
MIC50 (Finegoldia magna [22]): 0.03 µg/mL
MIC90 (Finegoldia magna [22]): 2 µg/mL
Activity (Bacteroides fragilis [23]): 2%
Activity (Prevotella buccae [24]): 71%
Activity (Clostridium septicum [25]): 100%
Activity (Prevotella buccae [26]): 22%
Activity (Prevotella bivia): 22%
Activity (Finegoldia magna [27]): 3%
Activity [28]: 0%
MIC (Veillonella parvula): > 0.03 µg/mL
Activity (Bacteroides uniformis): 35%
Activity [29]: 100%
Activity [30]: 93%
MIC50 (Clostridium septicum [31]): 0.25 µg/mL (≈ 0.483 µM)
MIC90 (Clostridium septicum [31]): 2 µg/mL (≈ 3.86 µM)
Activity [32]: 71%
Activity [33]: 97%
